According to ChEMBL document CHEMBL1121414, “Central nervous system activity of 7-substituted 1-azaphenoxathiin analogues and their oxidation products” (1980):

Key:
Mus musculus = species on record: Mus musculus; assay: The compound was tested for antidepressant activity by its ability to reverse tetrabenazine induced ptosis in mice, perorally; format: functional; details: po
How it was run: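 Male albino CFI mice (18–22 g), groups of five, dosed po with test drug in methylcellulose suspension (initial screening dose 30 mg/kg). Tetrabenazine methanesulfonate 30 mg/kg was given ip 30 min later, and palpebral opening was scored after 30 min.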

Rattus norvegicus = assay: The compound was tested for antidepressant activity by its ability to inhibit muricidal intraperitoneally; format: functional; details: ip
How it was run: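 Male Long-Evans rats (200–300 g), groups of five, given test drug ip as a methylcellulose suspension at an initial screening dose of 10 or 20 mg/kg. Mice were presented to the rats 30 min after dosing.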

O=S1(=O)c2ccc(Cl)cc2Oc2cccnc21
ED50 (Mus musculus): 18 mg/kg | ED50 (Rattus norvegicus): > 10 mg/kg

FC(F)(F)c1ccc2c(c1)Oc1cccnc1S2
ED50 (Mus musculus): 16 mg/kg | ED50 (Rattus norvegicus): > 10 mg/kg

COc1ccc2c(c1)Oc1cccnc1S2(=O)=O
ED50 (Mus musculus): > 30 mg/kg | ED50 (Rattus norvegicus): > 10 mg/kg

COc1ccc2c(c1)Oc1cccnc1S2
ED50 (Mus musculus): > 30 mg/kg | ED50 (Rattus norvegicus): > 10 mg/kg

O=S1(=O)c2ccc(NO)cc2Oc2cccnc21
ED50 (Mus musculus): 2 mg/kg | ED50 (Rattus norvegicus): > 10 mg/kg

O=S1(=O)c2ccc(Br)cc2Oc2cccnc21
ED50 (Mus musculus): 15 mg/kg | ED50 (Rattus norvegicus): 7 mg/kg

O=[N+]([O-])c1ccc2c(c1)Oc1cccnc1S2
ED50 (Mus musculus): > 30 mg/kg | ED50 (Rattus norvegicus): 7 mg/kg

NS(=O)(=O)c1ccc2c(c1)Oc1cccnc1S2
ED50 (Mus musculus): > 30 mg/kg | ED50 (Rattus norvegicus): 8 mg/kg

Brc1ccc2c(c1)Oc1cccnc1S2
ED50 (Mus musculus): > 30 mg/kg | ED50 (Rattus norvegicus): > 10 mg/kg

Clc1ccc2c(c1)Oc1cccnc1S2
ED50 (Mus musculus): > 30 mg/kg | ED50 (Rattus norvegicus): > 10 mg/kg

O=S1(=O)c2ccc(C(F)(F)F)cc2Oc2cccnc21
ED50 (Mus musculus): 1 mg/kg | ED50 (Rattus norvegicus): 17 mg/kg

O=[N+]([O-])c1ccc2c(c1)Oc1cccnc1S2(=O)=O
ED50 (Mus musculus): 10 mg/kg | ED50 (Rattus norvegicus): 12 mg/kg

c1ccc2c(c1)Oc1cccnc1S2
ED50 (Mus musculus): 8 mg/kg | ED50 (Rattus norvegicus): > 10 mg/kg

O=S1(=O)c2ccccc2Oc2cccnc21
ED50 (Mus musculus): 12 mg/kg | ED50 (Rattus norvegicus): > 10 mg/kg

CN(C)CCCN1c2ccccc2CCc2ccccc21 [IMIPRAMINE]
ED50 (Mus musculus): 2 mg/kg | ED50 (Rattus norvegicus): 20 mg/kg
